Shown are actives, neighbours in structure and some others; about 12% of the full set was active somewhere.
CHOP inh: inhibitors of CHOP promoter induction, primary screen, cell-based, unfolded protein response, luciferase reporter | AID 2732, 2010 | inhibition, % at 10 µM | 220,000 compounds, 3.8% hits | CHO-K1 CHOP-promoter luciferase, tunicamycin-induced, 15-18 h;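 active means compounds that reduced the stress-induced luciferase reporter signal by more than about 70% of percent inhibition, limit read from the data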
Rad51 HR inh: human RAD51 strand exchange inhibitors, primary screen, biochemical, fluorescence | DNA repair protein RAD51 homolog 1 (Homo sapiens), Q06609 | hRad51 DNA strand exchange, fluorescence dequenching | inhibition, % at 10 µM | 200,000 compounds, 0.085% hits | AID 1385, 2008;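 active means inhibition above 40% at the single screening dose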
Target sequence (Q06609 whole entry, looked up): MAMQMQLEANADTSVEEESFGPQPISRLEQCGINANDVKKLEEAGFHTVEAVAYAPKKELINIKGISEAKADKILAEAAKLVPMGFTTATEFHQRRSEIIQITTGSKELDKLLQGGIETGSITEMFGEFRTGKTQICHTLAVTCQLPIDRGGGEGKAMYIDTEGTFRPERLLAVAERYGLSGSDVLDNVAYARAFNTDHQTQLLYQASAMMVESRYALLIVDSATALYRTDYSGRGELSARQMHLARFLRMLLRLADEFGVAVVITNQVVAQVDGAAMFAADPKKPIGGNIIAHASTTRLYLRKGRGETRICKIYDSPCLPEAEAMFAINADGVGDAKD
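Material: human Rad51–ssDNA filaments; Probe or stimulus: labelled 47-mer dsDNA for strand exchange; Doses: single 10 µM dose; Incubation: 37 °C 15-min filament assembly, 30-min compound preincubation, 15-min exchange; Technique: FRET fluorescence dequenching, excitation 485 nm, emission 520 nm; Measure: Fluorescence-based percent inhibition, control- and blank-normalised; Benchmarks: plate control and blank wells.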
PKD1 kinase inh: inhibitors of human PKD1 kinase, biochemical, fluorescence polarization. Serine/threonine-protein kinase D1 (Homo sapiens), Q15139. PKD1 kinase fluorescence polarization assay. inhibition, % (no concentration beside the values). AID 797, 2007. 200,000 compounds, 0.056% hits
Arbovirus inh: antivirals against arbovirus infection, primary screen, cell-based, full library, 10K replicate subset | arbovirus infection cell-based antiviral screen | AID 1251, 2008 | inhibition, % at 10 µM | 200,000 compounds, 0.37% hits; in the data active means inhibition above about 30%
Wee1 stabilizer: Wee1 degradation inhibitors, primary screen, cell-based, HeLa, Wee1K328M-luciferase, luminescence. reporter increase, % at 5 µM. 220,000 compounds, 1.2% hits. Wee1-like protein kinase (Homo sapiens), P30291. HeLa Luc-Wee1K328M stability; 100% = proteasome inhibitor MG132 effect;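 active means activation above the mean of all tested compounds plus 3 SD, set per screening run, cut at about 8.8% in these data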;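 further: cells exposed to compound for 20 h before luminescence read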
L major viab: Leishmania major promastigote growth inhibition, primary screen; Leishmania major promastigotes, resazurin fluorescence viability; inhibition, % at 10 µM; AID 1063, 2008; 200,000 compounds, 9% hits;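 further: promastigotes grown with compound for 44 hours at 28 °C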
Of the large screens only hits and unclear results are named; the others gave an inactive call. Unless noted, no stated cut-off is given here; in the data, active means inhibition above about 50%; inactive means the rest.

O=C(CSc1nnc(NC(=O)Cc2ccccc2)s1)NCc1ccco1	none
O=C(CN1CCN(c2ccccc2O)CC1)Nc1ccc([N+](=O)[O-])cc1Br	none
CC(C)c1cc(C(N)=O)c(NC(=O)c2cccc(COc3ccc(Cl)cc3)c2)s1	L major viab 96 (no result: Rad51 HR inh)
CCOc1cc(CNc2ccc3[nH]c(=O)[nH]c3c2)ccc1OCC(=O)NC(C)(C)C	none
COc1ccc(NC(=O)CCCn2c(=O)oc3ccccc32)cc1Cl	L major viab 58
N#Cc1c(SCC(N)=O)nc2c(c1-c1ccc(OCc3ccccc3)cc1)CCCC2	none (no result: CHOP inh, Rad51 HR inh, Arbovirus inh)
CCN(CC)c1ccc(NC(=O)C2CC(=O)N(Cc3ccccc3)C2)cc1 (stereo unspecified)	none
CCCC1Cc2nc(Cl)c(C#N)cc2CO1 (stereo unspecified)	none (no result: PKD1 kinase inh, Arbovirus inh, L major viab)
OCC1(Cc2ccc(Cl)cc2)CCN(CC2CC=CCC2)CC1 (stereo unspecified)	L major viab 87
O=C(CCCN1Cc2ccccc2C1)c1ccc(F)cc1	L major viab 93
CN(c1ccccc1)S(=O)(=O)c1cccc(C(=O)Nc2ccc3c(c2)CCC3)c1	L major viab 75 (no result: Rad51 HR inh)
Cc1csc(SC(C)c2nc3scc(-c4ccccc4)c3c(=O)[nH]2)n1 (stereo unspecified)	Rad51 HR inh 40 (no result: PKD1 kinase inh, Arbovirus inh, L major viab)
O=C(COc1ccc(C(=S)N2CCOCC2)cc1Cl)Nc1ccccc1Cl	none
Cc1oc2c(cc(NS(=O)(=O)c3ccc4c5c(cccc35)C(=O)N4)c3ccccc32)c1C(=O)OC(C)C	L major viab 58 (no result: Rad51 HR inh)
O=C1C2C3c4ccccc4C(c4ccccc43)C2C(=O)N1Cc1ccccn1 (stereo unspecified)	none
CC(=O)c1ccccc1NS(C)(=O)=O	none
CC1=C(C(=O)Nc2ccccc2C(F)(F)F)C(c2sccc2C)NC(=S)N1 (stereo unspecified)	none
Cc1[nH]c2ccccc2c1C(=O)C(C)OC(=O)c1ccc([N+](=O)[O-])o1 (stereo unspecified)	L major viab 99
CCOC(=O)C1=NN(C(=O)c2ccccc2)C(O)(c2ccc(C)cc2)C1 (stereo unspecified)	Wee1 stabilizer 15
CC(O)CNCCOc1ccccc1OCc1ccccc1 (stereo unspecified)	L major viab 87.9
COCCn1c(=O)[nH]c2cc(C(=O)Nc3cccc(F)c3)ccc2c1=O	none
COc1cc([N+](=O)[O-])cc(/C=N/NC(=O)C(C)Nc2cccc(C)c2)c1O (stereo unspecified)	none
Cc1ccc2nc(SCC(=O)N(CC(C)C)c3c(N)n(Cc4ccccc4)c(=O)[nH]c3=O)[nH]c2c1	none (no result: PKD1 kinase inh, Arbovirus inh, L major viab)
O=C(NCCCN1CCOCC1)c1sc2cc(Cl)ccc2c1Cl	L major viab 92
O=[N+]([O-])c1cc(Cl)cc(/C=N/NC(=S)Nc2ccc(S(=O)(=O)N3CCOCC3)cc2)c1O	none (no result: PKD1 kinase inh, Arbovirus inh, L major viab)
CN(C)C(N)=NCCC[C@H](N)C(=O)O	none (no result: PKD1 kinase inh, Arbovirus inh, Wee1 stabilizer, L major viab)
CCc1cccc(NC(=O)Cn2c(=O)oc3cc(S(=O)(=O)N4CCOCC4)ccc32)c1	none
Cc1ccc(NC(=O)c2ccc(NCCN)c([N+](=O)[O-])c2)cc1	L major viab 89
CCC(COC)NCc1cn(-c2ccc(OC)cc2)nc1-c1cccc(F)c1 (stereo unspecified)	none
COC(=O)C1=C(C)NC2=C(C(=O)CCC2)C1c1cn(Cc2ccc(Br)cc2)nc1-c1ccccc1 (stereo unspecified)	none
O=S(=O)(c1ccc(F)cc1)N1CCC(N2CCCCCC2)CC1	L major viab 98
COCCCNCC1C(Oc2ccc(Cl)cc2)C(=O)N1c1ccccc1C (stereo unspecified)	Arbovirus inh 49, L major viab 84
CCc1cc(C(=O)c2ccc(C)cc2)c(NC(=O)CCl)s1	L major viab 88
CCOC(=O)Cn1c(=O)oc2cc(S(=O)(=O)N3CCN(C(=O)c4ccco4)CC3)ccc21	none (no result: Rad51 HR inh)
CN(C)/C=C1\N=C(c2ccccc2)OC1=O	none
O=C(NC1CCN(Cc2ccccc2)CC1)c1cncc(Br)c1	L major viab 67
c1csc(C(c2nnnn2C2CCCCC2)N2CCCC3(CCCCC3)C2)c1 (stereo unspecified)	CHOP inh 82 (no result: Rad51 HR inh)
COC(=O)c1cc(-c2c(C)nn(-c3ccccc3)c2C)n[nH]1	none
Nc1nn(-c2ccccc2)c(N)c1N=Nc1cccc(F)c1	none (no result: PKD1 kinase inh, Arbovirus inh, L major viab)
CN(C)CCCOC(=O)c1ccc(Cl)cc1Cl	L major viab 93.3
COc1ccc(N2CCN(CCNC(=O)c3ccc4c(c3)[nH]c(=S)n3c5ccccc5nc43)CC2)cc1	none
Cc1cccc(NS(=O)(=O)c2cc(C(=O)N3CCc4ccccc4C3)ccc2Cl)c1C	L major viab 97
Cc1oc2c(CN3CCOCC3)c(O)ccc2c(=O)c1-c1ccc(Cl)cc1	none (no result: PKD1 kinase inh, Arbovirus inh, L major viab)
COCCCNC(=O)CCC(=O)NNc1nc2ccccc2c2nc(C)nn12	none
CCC(C(=O)Nc1cnccn1)c1ccccc1 (stereo unspecified)	none
NC(=O)COC(=O)/C=C/c1cccc(Br)c1	none
CCOc1ccc(NC(=S)NC(=O)/C=C/c2ccc(C)cc2)c([N+](=O)[O-])c1	none (no result: Rad51 HR inh)
COc1ccc(N2C(=O)C3C(c4ccc(C(=O)O)cc4)NC(Cc4ccccc4)(C(=O)O)C3C2=O)c([N+](=O)[O-])c1 (stereo unspecified)	none
Cc1ccc(CNC(=O)CN2CCC(C(N)=O)CC2)cc1	none
CC(NC(=O)c1ccc(N(C)C)cc1)C1CC2CCC1C2 (stereo unspecified)	CHOP inh 79 (no result: Rad51 HR inh)
O=C(Cc1ccc(-c2ccccc2)cc1)NC1CCCC1	none
COc1ccc(C(NC(C)=O)c2cc(Cl)c3cccnc3c2O)cc1OC (stereo unspecified)	none
Cc1ccc(F)cc1NC(=O)CCC(=O)c1cccs1	none
O=C(CCN1Cc2ccccc2C1)c1ccc2c(c1)OCCO2	L major viab 83
CCC(=O)NC(c1cccs1)c1ccc2cccnc2c1O (stereo unspecified)	CHOP inh 86, L major viab 100 (no result: Rad51 HR inh)
